Test results: ChEMBL document CHEMBL4145657 (J Med Chem, 2018)
Calls of active or inactive are those of the source. The rule behind the calls is not given here.

Key:
[1] = target: Delta-type opioid receptor (Homo sapiens) (UniProt P41143); assay: Agonist activity at human delta opioid receptor expressed in CHO cell membranes at 10 uM incubated for 60 mins by [35S]GTPgammaS binding assay; type: functional
Summary of the method: (§1)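 CHO cell membranes expressing human κ (20 µg), µ (10 µg) or δ (7 µg) opioid receptor. Test compound at 10 µM final, with 10 µM GDP and 0.1 nM [35S]GTPγS in HEPES pH 7.4 buffer containing NaCl, MgCl2, EDTA, DTT and BSA. Incubated 60 min at 22 °C with shaking, then filtered and counted. Nonspecific binding defined with 10 µM unlabeled GTPγS.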

[2] = target: Mu-type opioid receptor (Homo sapiens) (UniProt P35372); assay: Agonist activity at human mu opioid receptor expressed in CHO cell membranes at 10 uM incubated for 60 mins by [35S]GTPgammaS binding assay; type: functional; summary of the method: as §1
Sequence of Mu-type opioid receptor (Homo sapiens) (P35372 whole entry): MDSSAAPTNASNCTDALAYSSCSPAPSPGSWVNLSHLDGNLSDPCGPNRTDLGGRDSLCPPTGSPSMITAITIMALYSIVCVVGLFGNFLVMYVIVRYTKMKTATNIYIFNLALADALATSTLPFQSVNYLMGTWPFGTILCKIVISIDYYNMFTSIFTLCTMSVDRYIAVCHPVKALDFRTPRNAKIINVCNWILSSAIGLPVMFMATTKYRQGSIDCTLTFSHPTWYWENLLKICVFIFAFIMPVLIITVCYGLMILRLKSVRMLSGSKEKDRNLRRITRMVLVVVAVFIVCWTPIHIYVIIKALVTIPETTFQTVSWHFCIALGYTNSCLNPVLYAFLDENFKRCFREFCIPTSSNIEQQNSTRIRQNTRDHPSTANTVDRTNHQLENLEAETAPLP

[3] = target: Kappa-type opioid receptor (Homo sapiens) (UniProt P41145); assay: Agonist activity at human kappa opioid receptor expressed in CHO cell membranes at 10 uM incubated for 60 mins by [35S]GTPgammaS binding assay; type: functional; summary of the method: as §1
Sequence of Kappa-type opioid receptor (Homo sapiens) (P41145 whole entry): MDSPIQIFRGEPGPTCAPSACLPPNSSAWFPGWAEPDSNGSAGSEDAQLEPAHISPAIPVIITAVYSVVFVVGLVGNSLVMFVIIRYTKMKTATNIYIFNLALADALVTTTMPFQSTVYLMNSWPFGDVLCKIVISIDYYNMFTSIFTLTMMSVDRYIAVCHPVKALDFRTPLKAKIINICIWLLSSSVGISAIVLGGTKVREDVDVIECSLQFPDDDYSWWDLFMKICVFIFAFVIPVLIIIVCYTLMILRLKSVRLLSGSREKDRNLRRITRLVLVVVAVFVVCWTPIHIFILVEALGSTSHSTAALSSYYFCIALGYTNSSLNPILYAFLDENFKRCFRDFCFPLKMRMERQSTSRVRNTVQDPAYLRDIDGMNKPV

[4] = target: Delta-type opioid receptor (Homo sapiens) (UniProt P41143); conditions: CHO
[5] = Clearance in Sprague-Dawley rat plasma at 5 mg/kg, sc measured after 1 to 168 hrs post dose by LC/MS-MS method; type: ADME, organism-based
Summary of the method: (§2)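 Male Sprague Dawley rats, 10 weeks old, single subcutaneous 5 mg/kg dose at 1 mL/kg. Three rats per timepoint were killed by CO2 at 1, 4, 24, 72 and 168 h. Cardiac blood went into K3EDTA and was spun to plasma. Brains were homogenized 1:5 in 50:50 ethanol:water. Methanol precipitation used buspirone as internal standard. Analysis was by LC/MS-MS on C8 reverse phase. Parameters were taken from the apparent terminal elimination phase.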

[6] = target: Mu-type opioid receptor (Homo sapiens) (UniProt P35372); conditions: CHO
[7] = Half life in Sprague-Dawley rat plasma at 5 mg/kg, sc measured after 1 to 168 hrs post dose by LC/MS-MS method; type: ADME, organism-based; conditions: in vivo
Summary of the method: as §2, with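 “mL/kg.” for “mL/kg. Three rats per timepoint were killed by CO2 at 1, 4, 24, 72 and 168 h.”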

[8] = rat, in vivo, sc, 5 mg/kg

Sequence of Delta-type opioid receptor (Homo sapiens) (P41143 whole entry): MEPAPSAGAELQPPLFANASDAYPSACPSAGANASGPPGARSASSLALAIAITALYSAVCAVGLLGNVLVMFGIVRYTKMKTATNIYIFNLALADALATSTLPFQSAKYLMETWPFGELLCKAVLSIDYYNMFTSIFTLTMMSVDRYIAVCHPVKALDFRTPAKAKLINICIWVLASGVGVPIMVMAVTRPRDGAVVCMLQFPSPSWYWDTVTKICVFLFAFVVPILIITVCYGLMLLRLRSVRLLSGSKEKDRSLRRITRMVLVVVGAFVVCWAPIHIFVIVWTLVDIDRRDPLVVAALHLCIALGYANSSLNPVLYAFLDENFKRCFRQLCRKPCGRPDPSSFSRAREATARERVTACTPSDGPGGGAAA

**Q.** Which results are given for `COc1ccc2c(c1)CN[C@@H](C(=O)N[C@H](CC1CCCCC1)C(C)C)C2`?
**A.** Activity [1]: inactive; Activity [2]: inactive; Activity [3]: inactive

**Q.** With `CC(C)[C@@H](CC1CCCCC1)NC(=O)[C@@H]1Cc2ccc(O)cc2CN1` as the molecule, how does the Activity [1] read?
**A.** inactive

**Q.** And the Activity [2]?
**A.** inactive

**Q.** What about the Ke [4] of the same molecule?
**A.** > 3000 nM

**Q.** And the Activity [3]?
**A.** inactive

**Q.** Which results are given for `CC(C)[C@@H](CC1CCCCC1)NC(=O)[C@H]1Cc2ccccc2CN1`?
**A.** Activity [1]: inactive; Activity [2]: inactive; Activity [3]: inactive

**Q.** For `CC(C)[C@@H](CC1CCCCC1)NC(=O)[C@H]1Cc2ccc(C(N)=O)cc2CN1`, which CL/F [5] is on record?
**A.** 71.2 mL/min/kg

**Q.** And the Activity [1]?
**A.** inactive

**Q.** What about the Activity [2] of the same molecule?
**A.** inactive

**Q.** What about the Activity [3] of the same molecule?
**A.** inactive

**Q.** Which CL/F [5] does the source give for `CC(C)[C@@H](CC1CCCC1)NC(=O)[C@H]1Cc2ccc(O)cc2CN1` here?
**A.** 130 mL/min/kg

**Q.** What about the Activity [1] of the same molecule?
**A.** inactive

**Q.** What about the Activity [2] of the same molecule?
**A.** inactive

**Q.** What about the Ke [4] of the same molecule?
**A.** 1570 nM

**Q.** What about the Activity [3] of the same molecule?
**A.** inactive

**Q.** And the Ke [6]?
**A.** 344 nM

**Q.** What about the t1/2 [7] of the same molecule?
**A.** 32.1 h

**Q.** Which Activity [1] does the source give for `CC(C)[C@@H](CC1CCCC1)NC(=O)[C@@]1(C)Cc2ccc(O)cc2CN1` here?
**A.** inactive

**Q.** And the Activity [2]?
**A.** inactive

**Q.** What about the Activity [3] of the same molecule?
**A.** inactive

**Q.** For `CC(C)[C@@H](CC1CCCCC1)NC(=O)[C@H]1Cc2ccc(O)cc2CN1C`, which Activity [1] is on record?
**A.** inactive

**Q.** And the Activity [2]?
**A.** inactive

**Q.** What about the Activity [3] of the same molecule?
**A.** inactive

**Q.** Which Activity [1] does the source give for `O=C(NCCC1CCCCC1)[C@H]1Cc2ccc(O)cc2CN1` here?
**A.** inactive

**Q.** What about the Activity [2] of the same molecule?
**A.** inactive

**Q.** What about the Activity [3] of the same molecule?
**A.** inactive

**Q.** With `CC(C)[C@@H](CC1CCC1)NC(=O)[C@H]1Cc2ccc(O)cc2CN1` as the molecule, how does the Activity [1] read?
**A.** inactive

**Q.** What about the Activity [2] of the same molecule?
**A.** inactive

**Q.** And the Activity [3]?
**A.** inactive

**Q.** With `CC(C)[C@H](CC1CCCCC1)NC(=O)[C@@H]1Cc2ccc(O)cc2CN1` as the molecule, how does the Activity [1] read?
**A.** inactive

**Q.** And the Activity [2]?
**A.** inactive

**Q.** And the Ke [4]?
**A.** > 3000 nM

**Q.** And the Activity [3]?
**A.** inactive

**Q.** For `CC(C)[C@@H](CN1CC[C@@](C)(c2cccc(O)c2)[C@@H](C)C1)NC(=O)[C@H]1Cc2ccc(O)cc2CN1` [JDTIC], which t1/2 [7] is on record?
**A.** 28.4 h

**Q.** Which Activity [1] does the source give for `O=C(N[C@H](CC1CCCCC1)C1CC1)[C@H]1Cc2ccc(O)cc2CN1` here?
**A.** inactive

**Q.** And the Activity [2]?
**A.** inactive

**Q.** What about the Activity [3] of the same molecule?
**A.** inactive

**Q.** Which results are given for `CC(C)[C@@H](CC1CCCCCC1)NC(=O)[C@H]1Cc2ccc(O)cc2CN1`?
**A.** Activity [1]: inactive; Activity [2]: inactive; Activity [3]: inactive

**Q.** Which Activity [1] does the source give for `CC(C)[C@@H](CC1CCCCC1)NC(=O)[C@H]1Cc2ccc(F)cc2CN1` here?
**A.** inactive

**Q.** And the Activity [2]?
**A.** inactive

**Q.** And the Activity [3]?
**A.** inactive

**Q.** Which Activity [1] does the source give for `CC(C)[C@H](CC1CCCCC1)NC(=O)[C@H]1Cc2ccc(O)cc2CN1` here?
**A.** inactive

**Q.** What about the Activity [2] of the same molecule?
**A.** inactive

**Q.** And the Ke [4]?
**A.** > 3000 nM

**Q.** What about the Activity [3] of the same molecule?
**A.** inactive

**Q.** With `CC(C)[C@@H](CC1CCCC1)NC(=O)[C@H]1Cc2ccc(C(N)=O)cc2CN1` as the molecule, how does the Activity [1] read?
**A.** inactive

**Q.** And the Activity [2]?
**A.** inactive

**Q.** And the Activity [3]?
**A.** inactive

**Q.** For `CC(C)[C@@H](CC1CCCCC1)NC(=O)[C@H]1Cc2ccc(O)cc2CN1`, which CL/F [5] is on record?
**A.** 98.6 mL/min/kg

**Q.** And the Activity [1]?
**A.** inactive

**Q.** And the Tmax [8]?
**A.** 1 h

**Q.** And the Activity [2]?
**A.** inactive

**Q.** And the Activity [3]?
**A.** inactive

**Q.** What about the t1/2 [7] of the same molecule?
**A.** 34.2 h

**Q.** With `O=C(N[C@H](CC1CCCCC1)c1ccccc1)[C@H]1Cc2ccc(O)cc2CN1` as the molecule, how does the Activity [1] read?
**A.** inactive

**Q.** And the Activity [2]?
**A.** inactive

**Q.** And the Activity [3]?
**A.** inactive

**Q.** For `O=C(N[C@H](CC1CCCC1)C1CC1)[C@H]1Cc2ccc(O)cc2CN1`, which Activity [1] is on record?
**A.** inactive

**Q.** And the Activity [2]?
**A.** inactive

**Q.** And the Activity [3]?
**A.** inactive

**Q.** Which results are given for `CC1CCC(C[C@@H](NC(=O)[C@H]2Cc3ccc(O)cc3CN2)C(C)C)CC1` (some centres undefined)?
**A.** Activity [1]: inactive; Activity [2]: inactive; Activity [3]: inactive
